Assay [1] addresses T1, NmeIPMS (Neisseria meningitidis serogroup B, UniProt Q9JZG1).
T1 sequence (Q9JZG1 1-517): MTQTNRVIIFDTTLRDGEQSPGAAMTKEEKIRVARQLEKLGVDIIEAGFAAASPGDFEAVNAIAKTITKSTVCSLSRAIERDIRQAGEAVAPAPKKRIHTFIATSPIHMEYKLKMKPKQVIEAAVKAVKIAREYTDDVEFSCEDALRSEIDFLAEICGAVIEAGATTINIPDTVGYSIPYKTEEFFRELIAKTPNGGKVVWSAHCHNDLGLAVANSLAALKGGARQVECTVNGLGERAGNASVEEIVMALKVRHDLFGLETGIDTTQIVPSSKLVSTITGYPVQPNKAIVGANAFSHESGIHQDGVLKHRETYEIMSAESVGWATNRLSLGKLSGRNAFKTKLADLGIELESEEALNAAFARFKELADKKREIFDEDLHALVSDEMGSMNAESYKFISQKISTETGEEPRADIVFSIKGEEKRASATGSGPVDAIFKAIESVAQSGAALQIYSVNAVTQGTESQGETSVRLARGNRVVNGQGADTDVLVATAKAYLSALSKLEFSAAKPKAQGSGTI
As to the kind of experiment: DTP-coupled kinetic assay. The settings on record: read-out: Km^KIV; WT NmeIPMS; apparent Km; AcCoA fixed at 300 μM; 25 °C, pH 7.5. The assay is classed as biochemical. Summed up: (§1)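 E. coli BL21(DE3)-expressed enzyme, TEV-cleaved and SEC-purified; variant homodimers taken as the StrepTrap flow-through. CoA release monitored with DTP at 324 nm (ε = 1.98 × 10⁴ l × M⁻¹ cm⁻¹), 25 °C. Mix: 100 μM DTP, 20 mM KCl, 20 mM MgCl₂, 3.0 × 10⁻² μM enzyme, 50 mM HEPES pH 7.5, started with α-KIV. One substrate held at 300 μM, the other varied.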

Assay [2] deals with T2, NmeIPMSR470Q (Neisseria meningitidis serogroup B, UniProt Q9JZG1, R470Q).
T2 sequence (Q9JZG1 1-517 R470Q): T1 sequence (Q9JZG1 1-517) with R470Q
Nature of the assay: DTP-coupled kinetic assay. The assay is classed as biochemical. The settings on record: homodimer R470Q, apparent Km. Summed up: as §1

The target in assay [3] is T3, NmeIPMSR32Q (Neisseria meningitidis serogroup B, UniProt Q9JZG1, R32Q).
T3 sequence (Q9JZG1 1-517 R32Q): T1 sequence (Q9JZG1 1-517) with R32Q
Nature of the assay: DTP-coupled kinetic assay. The format is biochemical. The settings on record: homodimer R32Q, apparent Km. In a few lines:
as §1

Assay [4] concerns the target T1, NmeIPMS. Nature of the assay: waterLOGSY NMR Leu binding assay. In a few lines: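 Leu titrated at 0, 50, 150, 250, 500 and 750 μM in 10 mM HEPES pH 8.0, 3 mM MgCl₂, 3 mM KCl, 10% D₂O. Each sample recorded first without enzyme, then with 10 μM untagged enzyme. ¹H spectra at 600 MHz, 25 °C, without a water flipback pulse. KD fitted from the isotherm of corrected waterLOGSY intensity change against ligand concentration.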

In assay [5] the target is T2, NmeIPMSR470Q. Nature of the assay: Leu inhibition assay. The assay is classed as biochemical.
The target of assay [6] is T3, NmeIPMSR32Q. Nature of the assay: Leu inhibition assay. The assay is classed as biochemical.
Assay [7] addresses T3, NmeIPMSR32Q. Nature of the assay: waterLOGSY NMR Leu binding assay.
Assay [8] concerns the target T4, NmeIPMSR32Q^hetero (Neisseria meningitidis serogroup B, UniProt Q9JZG1, R32Q).
T4 sequence (Q9JZG1 1-517 R32Q): T1 sequence (Q9JZG1 1-517) with R32Q
T4 sequence (Q9JZG1 1-517): T1 sequence (Q9JZG1 1-517)
Nature of the assay: waterLOGSY NMR Leu binding assay.

Assay [9] deals with T2, NmeIPMSR470Q. Nature of the assay: waterLOGSY NMR Leu binding assay.
The target in assay [10] is T5, NmeIPMSR470Q^hetero (Neisseria meningitidis serogroup B, UniProt Q9JZG1, R470Q).
T5 sequence (Q9JZG1 1-517 R470Q): T1 sequence (Q9JZG1 1-517) with R470Q
T5 sequence (Q9JZG1 1-517): T1 sequence (Q9JZG1 1-517)
As to the kind of experiment: waterLOGSY NMR Leu binding assay.

[11] abbreviates: read-out: Km^KIV, AcCoA fixed at 300 μM.
Where [12] appears, read: read-out: Km^AcCoA, α-KIV fixed at 300 μM.

This passage reports Km, Kd and Ki results from article PMC9860122 (The Journal of Biological Chemistry, 2022).

In general, Km refers to the substrate concentration at which the rate is half of its maximum. One may read the Kd as the free concentration of one partner at which half of the binding sites on the other are occupied at equilibrium, for simple one-to-one binding. Low values mean a tighter complex, high ones a looser complex. The term Ki denotes the dissociation constant of the complex between target and ligand, obtained from inhibition or displacement. Low values mean higher affinity, high ones lower affinity.

Positions count from the first letter of the chain named. Where two headings read alike, the source gives them in different places.

As to `CC(C)C(=O)C(=O)O` [KIV, α-ketoisovalerate], the Km came out at 37 ± 5 µM in assay [1], 53 ± 6 µM in assay [2] (setting [11]) and 47 ± 3 µM in assay [3] (setting [11]).
As for `CC(C)C[C@H](N)C(=O)O` [Leu, leucine], the Kd came to 376 ± 48 µM in [4]; 352 ± 37 µM in [7]; 324 ± 65 µM in assay [8]; 386 ± 72 µM in assay [9]; 370 ± 55 µM in assay [10]. The Ki in assay [5] and in assay [6] was above 100 µM in each case.
In the case of `CC(=O)SCCNC(=O)CCNC(=O)[C@H](O)C(C)(C)COP(=O)(O)OP(=O)(O)OC[C@H]1O[C@@H](n2cnc3c(N)ncnc32)[C@H](O)[C@@H]1OP(=O)(O)O` [AcCoA, acetyl-coenzyme A], the Km in assay [2] (setting [12]) stood at 48 ± 3 µM; in assay [3] (setting [12]) it was 40 ± 5 µM.
